Test results reported in PubChem BioAssay AID540295 (The Scripps Research Institute Molecular Screening Center, 2011).
About 1,700 (0.47%) of roughly 360,000 compounds were called active. The list comes from a sample in which actives are over-represented; it also holds similar structures and randomly drawn compounds. Unmarked numbers belong to inactive results.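 The calls were made as follows: active = inhibition above its plate's cutoff, the mean of tested wells on that plate plus 3 SD (cut at about 29% in these data); inactive = the rest.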

What follows are compounds tested against Melanocortin receptor 4 (Homo sapiens) (UniProt P32245) (assay: MC4R antagonists of cAMP signaling, primary screen, cell-based, TR-FRET, antagonist arm of biased-ligand search (AID 540295;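 also: 0% = Melanotan II alone and 100% = Melanotan II plus saturating MCL0020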)). Details: MC4R-expressing cells, MTII-stimulated cAMP, LANCE TR-FRET; at 6.5 µM; active compounds read high.
Chain of Melanocortin receptor 4 (Homo sapiens) (P32245 whole entry, looked up): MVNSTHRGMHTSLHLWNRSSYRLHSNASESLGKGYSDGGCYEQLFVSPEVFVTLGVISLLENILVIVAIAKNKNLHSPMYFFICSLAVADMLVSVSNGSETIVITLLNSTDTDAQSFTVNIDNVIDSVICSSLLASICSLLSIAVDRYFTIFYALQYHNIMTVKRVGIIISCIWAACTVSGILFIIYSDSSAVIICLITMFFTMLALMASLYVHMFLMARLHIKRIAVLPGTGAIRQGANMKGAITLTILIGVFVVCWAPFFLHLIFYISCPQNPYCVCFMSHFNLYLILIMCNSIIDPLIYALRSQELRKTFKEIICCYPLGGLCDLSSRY
Method in brief: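 material = U2OS cells stably expressing human melanocortin 4 receptor (MC4R) | also added = Melanotan II challenge | dosing = single nominal compound dose of 6.5 µM | detection = TR-FRET with Eu-cAMP and labeled anti-cAMP, 671 nm | replication = singlicate | timing = compound 30 min, challenge 1 h, detection 1 h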
`Cc1cc(C)cc(Oc2c(C(F)(F)F)oc3cc(OCC(=O)O)ccc3c2=O)c1` gave an inhibition of -2.27%.
`Cc1cc(=O)oc2c3c(cc(OCC(=O)NCC(O)c4ccccc4)c12)OC(C)(C)CC3` (stereo not given) gave an inhibition of 14.2%.
With `CC(=O)Nc1ccc(S(=O)(=O)N2CCn3cccc3C2C)cc1` (stereo not given) the inhibition was 1.62%.
With `O=C(Nc1nnc(Cc2ccc(Cl)cc2)s1)c1ccncc1` the inhibition was 11.2%.
`O=C(COC(=O)Cn1cnc2ccccc2c1=O)NCc1ccccc1Cl` was tested, and the inhibition was 10.8%.
`CCCC(C(=O)n1nc(C)cc1C)C(NS(=O)(=O)c1ccc(C)cc1)c1ccccc1` (stereo not given) was tested, and the inhibition was 34.4% (active).
Compound `O=C(CN1C(=O)NC2(CCCC2)C1=O)Nc1cc(C(F)(F)F)ccc1N1CCOCC1` has an inhibition of 2.08%.
`O=C(CCCOc1ccccc1)NCc1ccco1` showed an inhibition of 2.67%.
With `Cc1sc2nc(-c3ccccc3F)oc(=O)c2c1C` the inhibition was 2.06%.
Compound `O=C(c1ccc(Cl)c(S(=O)(=O)N2CCCCCC2)c1)N1CCN(c2ccc(O)cc2)CC1` has an inhibition of -1.58%.
Compound `O=C(Nc1ccccc1C(=O)N1CCCCCC1)c1ccccc1Cl` has an inhibition of 2.65%.
With `COc1ccc(N)cc1NC(=O)CN1CCOCC1` the inhibition was -2.41%.
For `Cc1ccc(S(=O)(=O)N(C)CC(=O)OCC(=O)Nc2ccccc2)cc1`, the inhibition was 34.1% (active).
For `Cc1c(CCC(=O)O)c(=O)oc2cc(OCc3ccc(Br)cc3)ccc12`, the inhibition was 29.8% (active).
Work on `COc1ccc(CCNC(=O)CCCCCNC(=O)N2CCn3c2nc2ccccc23)cc1OC` yielded an inhibition of 2.13%.
`Cc1ccc(S(=O)(=O)N(CC(=O)N/N=C/c2ccc(F)cc2)c2cccc3cccnc23)cc1` was tested, and the inhibition was 15.1%.
`Cc1ccc(S(=O)(=O)N(CC(=O)NCc2ccco2)c2ccccc2C)cc1` was tested, and the inhibition was 12.4%.
Work on `Cc1cccc(CS(=O)(=O)c2ncc(Cl)c(C(=O)Nc3ccc(F)cc3)n2)c1` yielded an inhibition of 12.4%.
For `COc1ccccc1-c1nnc(NC(=O)c2cccc(N3C(=O)CCC3=O)c2)o1`, the inhibition was 17.9%.
In the case of `CCOC(=O)C(C)n1cnc2scc(-c3ccc(C)c(C)c3)c2c1=O` (stereo not given), the inhibition is reported as 1.47%.
With `CCCCOC(=O)CNc1nnc(SCC(=O)OCC)[nH]c1=O` the inhibition was 60.6% (active).
`O=S(=O)(c1ccc(SCc2ccc(Br)cc2)nc1)N1CCOCC1` was tested, and the inhibition was 5.21%.
In the case of `Cc1ccc(S(=O)(=O)Nc2nc(C)cc(-n3nc(C)cc3C)n2)cc1`, the inhibition is reported as 14.3%.
`Cn1nc(C(F)(F)F)cc1C(=O)O` showed an inhibition of -0.27%.
For `COc1ccccc1N(CC(=O)N/N=C(\C)c1ccccc1O)S(=O)(=O)c1ccc(C)cc1`, the inhibition was 33.9% (active).
`COc1ccccc1N(CC(=O)Nc1c(C)n(C)n(-c2ccccc2)c1=O)S(=O)(=O)c1ccccc1` was tested, and the inhibition was -1.81%.
With `COC(=O)[C@H](C)[C@H]1C[C@]1(C)[C@H](NC(=O)OCc1ccccc1)c1ccccc1` the inhibition was 5.83%.
With `COc1cc([N+](=O)[O-])ccc1NC(=O)COC(=O)CCOc1ccc(C)cc1` the inhibition was 7.73%.
`N#Cc1ccc(OCC(=O)Nc2nc(-c3ccccn3)cs2)cc1` gave an inhibition of -1.39%.
Work on `COc1ccc(CCNC(=O)CN2C(=O)COc3ccc(S(=O)(=O)N4CCCC4)cc32)cc1OC` yielded an inhibition of 3.63%.
For `O=C(N[C@@H](Cc1ccccc1)C(=O)OCc1ccccc1)c1nc[nH]c1C(=O)N[C@@H](Cc1ccccc1)C(=O)OCc1ccccc1`, the inhibition was 10.8%.
`CCCC/C(C)=N/NC(=O)NC1CCCCC1` was tested, and the inhibition was 6.08%.
`Cc1ccc(Sc2cc(C(=O)c3ccccc3C(=O)O)ccc2[N+](=O)[O-])cc1` was tested, and the inhibition was -7.09%.
With `COC(=O)c1c(NC(=O)CCN2CCOCC2)sc2c1CCCC2` the inhibition was -12.7%.
With `O=C1c2ccccc2S(=O)(=O)c2cc(N3CCN(c4ccccn4)CC3)ccc21` the inhibition was 11.1%.
With `CCOc1ccc(N(C(=O)c2snc(C(N)=O)c2N)C(C(=O)NCC2CCCO2)c2c[nH]c3ccccc23)cc1` (stereo not given) the inhibition was 12.3%.
With `Cc1ccc(S(=O)(=O)N2CCC(C(=O)OCC(=O)N3CC(=O)Nc4ccccc43)CC2)cc1` the inhibition was 20.2%.
`CC(C)=C(NC(=O)c1ccco1)C(=O)NCCc1nc2ccccc2[nH]1` was tested, and the inhibition was 2.22%.
With `CCCCCCCC(=O)OC(CN1CCCCCC1)CN1CCCC1=O` (stereo not given) the inhibition was 3.62%.
For `COc1ccc2sc(-c3ccc(S(C)(=O)=O)cc3)c(-c3ccc(C(N)=O)cc3)c2c1`, the inhibition was 35.3% (active).
Compound `CC(C)N(c1ccccc1)c1ncnc(NCCC(=O)O)c1[N+](=O)[O-]` has an inhibition of 9.58%.
`CN(C)C(CNC(=O)CCCOc1ccccc1)c1ccco1` (stereo not given) was tested, and the inhibition was 29.7% (active).
Compound `CCOC(=O)C1CCN(Cc2nnc(-c3cccc(Br)c3)o2)CC1` has an inhibition of 7.07%.
`CN(CC(=O)NCC(c1ccccc1)N1CCCC1)S(=O)(=O)c1ccc(Cl)cc1` (stereo not given) showed an inhibition of -2.78%.
In the case of `CC(=O)Nc1ccc(C=Cc2ccc([N+](=O)[O-])cc2)cc1`, the inhibition is reported as 1.16%.
With `O=C1C(Cl)=C(Oc2ccccc2)C(=O)c2ccccc21` the inhibition was 93.5% (active).
With `Cc1ccc(Sc2ccc(NC(=O)c3ccc(F)cc3)cc2C#N)cc1` the inhibition was 33.5% (active).
For `COc1ccc(NC(=O)/C(Cl)=C(/Cl)S(=O)Cc2ccc(C)cc2)cn1` (stereo not given), the inhibition was 57.8% (active).
`COc1ccc(Sc2ccc(NC(=O)c3cccc(Cl)c3)cc2C#N)cc1` was tested, and the inhibition was 5.3%.
Compound `Cc1ccc(N(C(=O)c2snc(C(N)=O)c2N)C(C(=O)NCC2CCCO2)c2c[nH]c3ccccc23)cc1` (stereo not given) has an inhibition of 21.4%.
Work on `CC(C)CC(=O)Nc1cc(C(F)(F)F)ccc1N1CCOCC1` yielded an inhibition of 8.93%.
With `CCOC(=O)c1c(NC(=O)COC(=O)c2ccc(S(=O)(=O)C(F)F)cc2)sc(C(=O)N(C)C)c1C` the inhibition was 8.14%.
`CCc1nc2ccc(C(=O)N3CCC(O)(Cc4ccccc4)CC3)cn2c1N(C)C(=O)Cc1ccccc1` gave an inhibition of 9.63%.
In the case of `COc1cccc(OCC(=O)NCCS(=O)(=O)N2CCN(c3ccccc3)CC2)c1`, the inhibition is reported as 1.47%.
Compound `Cc1ccccc1-n1nnnc1SCCCC(=O)c1ccc(F)cc1` has an inhibition of 0.07%.
`O=C(CSc1c2c(nc3ccc(Cl)cc13)CCCC2)NCc1ccco1` gave an inhibition of 11.1%.
In the case of `O=S(=O)(NCC1CCCO1)c1cnc(Cl)c(Cl)c1` (stereo not given), the inhibition is reported as 24.7%.
`Cc1nnc(N/N=C/C2CC=CCC2)[nH]c1=O` (stereo not given) was tested, and the inhibition was 33.9% (active).
In the case of `COC(=O)COc1ccc2c(=O)c(Oc3ccccc3Br)coc2c1`, the inhibition is reported as 11%.
Compound `COc1ccc2c(c1)c1nc3n(c(=O)c1n2CC(=O)Nc1ccccc1)CCS3` has an inhibition of -10.3%.
In the case of `CCC1CCCCN1C(=S)Nc1ccc(S(=O)(=O)Nc2ncccn2)cc1` (stereo not given), the inhibition is reported as -1.16%.
In the case of `COc1ccc(-c2ccc3c(c2)C2CC3CCN2CCC#N)cc1` (stereo not given), the inhibition is reported as 8.84%.
For `CCc1c(C)[nH]c(=S)c(C#N)c1C`, the inhibition was 14.3%.
In the case of `COc1ccc(Nc2ncc(F)c(N3CCOCC3)n2)cc1`, the inhibition is reported as -0.86%.
In the case of `COc1ccc(C(=O)N2CCCCC2c2cc(C(=O)Nc3ccc(F)c(Cl)c3)no2)cc1` (stereo not given), the inhibition is reported as 16.2%.
`O=C(N/C(=C\c1ccc(O)cc1)C(=O)N1CCCCC1)c1ccccc1` showed an inhibition of 2.84%.
`O=C(CCc1nnc(Cc2ccc3c(c2)OCO3)o1)NCCc1ccccc1Cl` was tested, and the inhibition was 2.77%.
`OC(CN1C2=NCCCN2c2ccccc21)c1ccc(Br)cc1` (stereo not given) was tested, and the inhibition was -7.35%.
For `CCCc1cc(=O)[nH]c(SCC(=O)Nc2ccc(C(=O)Nc3ccccc3OC)cc2)n1`, the inhibition was 10.3%.
With `CSc1ncnc2c1ncn2CCCNCC(C)c1ccccc1` (stereo not given) the inhibition was 0.11%.
Work on `CN(C)c1ccc(C2Nc3ccccc3C(=O)N2NS(=O)(=O)c2ccccc2)cc1` (stereo not given) yielded an inhibition of -6.61%.
Compound `O=C(CN1CCCC1)Nc1sc2c(c1C(=O)Nc1ccccc1)CCCC2` has an inhibition of -1.77%.
With `COc1cccc(NC(=O)c2nn(-c3ccc(OC)cc3OC)c(=O)c3ccccc23)c1` the inhibition was -1.09%.
For `COc1ccc(N2C(=O)C3C(C2=O)C(C(=O)c2ccccc2)N2CCCC32)cc1` (stereo not given), the inhibition was 30.8% (active).
`CCNC(=O)CCc1nc(-c2ccc(C(C)(C)C)cc2)no1` showed an inhibition of 9.83%.
With `Cn1c(=O)[nH]c(=O)c2c1nc(CN1CCN(c3ccccc3F)CC1)n2CCc1ccccc1` the inhibition was 4.45%.
For `COc1cc(C(=O)N2CCOC23CCN(Cc2ccccc2)CC3)cc(OC)c1OC`, the inhibition was 0.19%.
For `COc1ccccc1NC(=O)c1ccc2nc(N3C(=O)CCC3=O)sc2c1`, the inhibition was 35.1% (active).
`Cn1c(=O)c2c(nc(N3CCCCCC3)n2CC(O)COc2ccc(Cl)cc2)n(C)c1=O` (stereo not given) showed an inhibition of 19.6%.
For `CC(C)Oc1ccc(/C=C(\NC(=O)/C=C/c2ccco2)C(=O)NCCc2nc3ccccc3[nH]2)cc1`, the inhibition was 28.9% (active).
`N#Cc1c(-c2cccs2)nc(SCC(=O)c2ccc(Br)cc2)[nH]c1=O` was tested, and the inhibition was 39.6% (active).
In the case of `COc1ccc(CSc2nc(N3CCOCC3)c3c(c2C#N)CC(C)(C)OC3)cc1`, the inhibition is reported as 19%.
For `NC(=O)CSc1nnc(NC(=O)c2ccc(Br)o2)s1`, the inhibition was -2.81%.
With `Cc1cccc(OCC(O)Cn2c(N3CCCCC3)nc3c2c(=O)[nH]c(=O)n3C)c1` (stereo not given) the inhibition was 32.4% (active).
With `Cc1ccc(NC(=O)CCNC(=O)c2ccc([N+](=O)[O-])cc2)cc1S(=O)(=O)N1CCOCC1` the inhibition was -2.86%.
With `O=C(CCNC(=O)c1ccc([N+](=O)[O-])cc1)Nc1ccccc1N1CCOCC1` the inhibition was 17.3%.
With `O=C1/C(=C\c2ccc([N+](=O)[O-])cc2)CS(=O)(=O)C/C1=C/c1ccc([N+](=O)[O-])cc1` the inhibition was 34.6% (active).
`COc1cccc(OC)c1C(=O)Nc1c(C(=O)N2CCN(c3ccccn3)CC2)oc2ccccc12` was tested, and the inhibition was 36.6% (active).
In the case of `CN(C)S(=O)(=O)c1ccc(NC(=O)COC(=O)Cn2[nH]c(=O)c3ccccc3c2=O)cc1`, the inhibition is reported as 9.38%.
`COC(=O)/C(=C1\Oc2ccc(C(C)(C)C)cc2S1)C(F)(F)F` gave an inhibition of 13.2%.
In the case of `O=C(Nc1ccc2ccccc2c1[N+](=O)[O-])c1ccccc1`, the inhibition is reported as -1.17%.
`Cc1ccc(C)c(NC(CC(=O)c2ccccc2)C(=O)OCC(=O)c2cccs2)c1` (stereo not given) showed an inhibition of -0.53%.
`Cc1ccccc1N1CCN(C2CCCN(C(=O)c3cn4c(C)cccc4n3)C2)CC1` (stereo not given) showed an inhibition of -0.92%.
Work on `Cc1cc(=O)oc2c3c(cc(OCC(=O)NCc4ccccn4)c12)OC(C)(C)CC3` yielded an inhibition of -0.73%.
`Cc1ccc(-c2nnc(CN3CCN(C)CC3)o2)cc1` was tested, and the inhibition was 30.6% (active).
`Cc1ccc(S(=O)(=O)NC(C(=O)N2CCOCCOCCOCCOCC2)c2ccccc2)cc1` (stereo not given) was tested, and the inhibition was -0.07%.
Compound `COc1ccc(S(=O)(=O)N2CCSCC2)cc1` has an inhibition of 2.98%.
`O=C(c1ccc2c(c1)N(Cc1ccc(F)cc1)C(=O)c1ccccc1S2(=O)=O)N1CCN(c2ccccn2)CC1` was tested, and the inhibition was 30.5% (active).
`S=c1[nH]nc(-c2ccco2)n1/N=C/c1ccc(Br)s1` gave an inhibition of -2.7%.
For `O=C(Nc1ccccc1Cl)/C(Cl)=C(\Cl)S(=O)c1ccccc1` (stereo not given), the inhibition was 34.9% (active).
With `Cc1ccnc(NC(=O)c2ccc(Cl)c([N+](=O)[O-])c2)c1` the inhibition was 23.3%.
`O=C(O)c1n[nH]nc1-c1ccccc1` was tested, and the inhibition was 3.02%.
Compound `NCCCNC(=S)NCCCN(Cc1ccc(Cl)cc1)c1ccc(Br)cn1` has an inhibition of 3.71%.
`CC(=O)CSc1nc(CCc2ccccc2)c(C#N)c(=O)[nH]1` gave an inhibition of 7.06%.
In the case of `Cc1csc(/N=C/N(C)C)c1C#N`, the inhibition is reported as 1.05%.
